Measurements from ChEMBL document CHEMBL4689842, “EUbOPEN Chemogenomics Library wave 1” (2021).

Test system: U2OS
Assay: Multiplex assay against U2OS
Type: toxicity, cell-based
Conditions: human
Method in brief: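 At seeding, live cells were stained with Hoechst33342, BioTracker Green Microtubule Cytoskeleton Dye, MitoTracker Red and Annexin V Alexa Fluor 680. After compound addition they were imaged on a CQ1 microscope at 37°C and 5% CO2, and CellPathfinder machine-learning gating sorted them into Hoechst high-intensity objects or normal cells, with normal cells further split into healthy, pyknosed or fragmented nuclei and pyknosed cells into mitotic or apoptotic. Tubulin, mitochondrial-mass and membrane-permeability phenotypes are given as per cents of cells with healthy nuclei.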

[1] = 12 h, 1 µM, compound concentration 1 uM, replicate 1
[2] = 12 h, 1 µM, compound concentration 1 uM, replicate 2
[3] = 12 h, 10 µM, compound concentration 10 uM, replicate 1
[4] = 12 h, 10 µM, compound concentration 10 uM, replicate 2
[5] = 24 h, 1 µM, compound concentration 1 uM, replicate 1
[6] = 24 h, 1 µM, compound concentration 1 uM, replicate 2
[7] = 24 h, 10 µM, compound concentration 10 uM, replicate 1

**Q.** How did the “Population Apoptotic (%)” value [1] turn out when Cc1nc(Cc2cccc(C(F)(F)F)c2)sc1-c1ccc(C(N)=O)nc1 [TP-024n] was run?
**A.** The value was 58%.

**Q.** And the “Population Fragmented Nuclei (%)” value [1]?
**A.** Its value is 8%.

**Q.** What about the “Population Healthy Nuclei (%)” value [1] of the same molecule?
**A.** Its value is 85%.

**Q.** And the “Population Hoechst High Intensity Objects (%)” value [1]?
**A.** The value was 5%.

**Q.** What about the “Population Membrane Permeable-Phenotype (%)” value [1] of the same molecule?
**A.** Its value is 5%.

**Q.** And the “Population Mitochondria Different-Phenotype (%)” value [1]?
**A.** The value was 10%.

**Q.** What about the “Population Mitotic Cells (%)” value [1] of the same molecule?
**A.** Its value is 41%.

**Q.** And the “Population Normal (%)” value [1]?
**A.** Its value is 94%.

**Q.** What about the “Population Pyknosed Nuclei (%)” value [1] of the same molecule?
**A.** Its value is 6%.

**Q.** What about the “Population Tubulin-Different-Phenotype (%)” value [1] of the same molecule?
**A.** Its value is 9%.

**Q.** What about the “Total Cell Count” value [1] of the same molecule?
**A.** Its value is 159.

**Q.** What about the “Population Apoptotic (%)” value [2] of the same molecule?
**A.** Its value is 50%.

**Q.** And the “Population Fragmented Nuclei (%)” value [2]?
**A.** Its value is 0%.

**Q.** And the “Population Healthy Nuclei (%)” value [2]?
**A.** Its value is 94%.

**Q.** And the “Population Hoechst High Intensity Objects (%)” value [2]?
**A.** Its value is 11%.

**Q.** And the “Population Membrane Permeable-Phenotype (%)” value [2]?
**A.** The value was 2%.

**Q.** What about the “Population Mitochondria Different-Phenotype (%)” value [2] of the same molecule?
**A.** The value was 18%.

**Q.** And the “Population Mitotic Cells (%)” value [2]?
**A.** The value was 50%.

**Q.** And the “Population Normal (%)” value [2]?
**A.** The value was 88%.

**Q.** And the “Population Pyknosed Nuclei (%)” value [2]?
**A.** The value was 5%.

**Q.** What about the “Population Tubulin-Different-Phenotype (%)” value [2] of the same molecule?
**A.** The value was 16%.

**Q.** What about the “Total Cell Count” value [2] of the same molecule?
**A.** Its value is 130.

**Q.** And the “Population Apoptotic (%)” value [3]?
**A.** The value was 45%.

**Q.** And the “Population Healthy Nuclei (%)” value [3]?
**A.** Its value is 68%.

**Q.** What about the “Population Hoechst High Intensity Objects (%)” value [3] of the same molecule?
**A.** Its value is 6%.

**Q.** And the “Population Membrane Permeable-Phenotype (%)” value [3]?
**A.** The value was 3%.

**Q.** And the “Population Mitochondria Different-Phenotype (%)” value [3]?
**A.** Its value is 27%.

**Q.** And the “Population Mitotic Cells (%)” value [3]?
**A.** The value was 54%.

**Q.** And the “Population Normal (%)” value [3]?
**A.** Its value is 93%.

**Q.** What about the “Population Pyknosed Nuclei (%)” value [3] of the same molecule?
**A.** Its value is 13%.

**Q.** And the “Population Tubulin-Different-Phenotype (%)” value [3]?
**A.** The value was 22%.

**Q.** And the “Total Cell Count” value [3]?
**A.** Its value is 186.

**Q.** And the “Population Apoptotic (%)” value [4]?
**A.** Its value is 66%.

**Q.** And the “Population Fragmented Nuclei (%)” value [4]?
**A.** The value was 17%.

**Q.** What about the “Population Healthy Nuclei (%)” value [4] of the same molecule?
**A.** The value was 67%.

**Q.** What about the “Population Hoechst High Intensity Objects (%)” value [4] of the same molecule?
**A.** Its value is 4%.

**Q.** And the “Population Membrane Permeable-Phenotype (%)” value [4]?
**A.** Its value is 9%.

**Q.** And the “Population Mitochondria Different-Phenotype (%)” value [4]?
**A.** The value was 21%.

**Q.** What about the “Population Mitotic Cells (%)” value [4] of the same molecule?
**A.** Its value is 33%.

**Q.** What about the “Population Normal (%)” value [4] of the same molecule?
**A.** Its value is 95%.

**Q.** What about the “Population Pyknosed Nuclei (%)” value [4] of the same molecule?
**A.** Its value is 14%.

**Q.** And the “Population Tubulin-Different-Phenotype (%)” value [4]?
**A.** The value was 11%.

**Q.** And the “Total Cell Count” value [4]?
**A.** Its value is 44.

**Q.** What about the “Population Apoptotic (%)” value [5] of the same molecule?
**A.** Its value is 46%.

**Q.** What about the “Population Fragmented Nuclei (%)” value [5] of the same molecule?
**A.** Its value is 6%.

**Q.** And the “Population Healthy Nuclei (%)” value [5]?
**A.** Its value is 86%.

**Q.** What about the “Population Hoechst High Intensity Objects (%)” value [5] of the same molecule?
**A.** Its value is 4%.

**Q.** What about the “Population Membrane Permeable-Phenotype (%)” value [5] of the same molecule?
**A.** The value was 3%.

**Q.** What about the “Population Mitochondria Different-Phenotype (%)” value [5] of the same molecule?
**A.** Its value is 8%.

**Q.** What about the “Population Mitotic Cells (%)” value [5] of the same molecule?
**A.** Its value is 53%.

**Q.** What about the “Population Normal (%)” value [5] of the same molecule?
**A.** Its value is 95%.

**Q.** And the “Population Pyknosed Nuclei (%)” value [5]?
**A.** The value was 6%.

**Q.** What about the “Population Tubulin-Different-Phenotype (%)” value [5] of the same molecule?
**A.** Its value is 8%.

**Q.** What about the “Total Cell Count” value [5] of the same molecule?
**A.** Its value is 164.

**Q.** What about the “Population Apoptotic (%)” value [6] of the same molecule?
**A.** Its value is 50%.

**Q.** And the “Population Fragmented Nuclei (%)” value [6]?
**A.** The value was 5%.

**Q.** What about the “Population Healthy Nuclei (%)” value [6] of the same molecule?
**A.** Its value is 91%.

**Q.** What about the “Population Hoechst High Intensity Objects (%)” value [6] of the same molecule?
**A.** The value was 5%.

**Q.** And the “Population Membrane Permeable-Phenotype (%)” value [6]?
**A.** Its value is 1%.

**Q.** What about the “Population Mitochondria Different-Phenotype (%)” value [6] of the same molecule?
**A.** Its value is 7%.

**Q.** And the “Population Mitotic Cells (%)” value [6]?
**A.** Its value is 50%.

**Q.** And the “Population Pyknosed Nuclei (%)” value [6]?
**A.** The value was 3%.

**Q.** What about the “Population Tubulin-Different-Phenotype (%)” value [6] of the same molecule?
**A.** Its value is 15%.

**Q.** What about the “Total Cell Count” value [6] of the same molecule?
**A.** Its value is 126.

**Q.** And the “Population Apoptotic (%)” value [7]?
**A.** The value was 42%.

**Q.** And the “Population Fragmented Nuclei (%)” value [7]?
**A.** Its value is 19%.

**Q.** And the “Population Membrane Permeable-Phenotype (%)” value [7]?
**A.** Its value is 8%.

**Q.** What about the “Population Mitochondria Different-Phenotype (%)” value [7] of the same molecule?
**A.** The value was 23%.

**Q.** What about the “Population Mitotic Cells (%)” value [7] of the same molecule?
**A.** The value was 57%.
